Screening data: PubChem, Sanford-Burnham Center for Chemical Genomics
SUMO1 PPI mod – modulators of SUMO1 protein-protein interactions, primary screen, biochemical, uHTS | Small ubiquitin-related modifier 1 (Homo sapiens), P63165 | SUMO1 binding to a labelled peptide, TR-FRET, 1 h | inhibition, % at 20 µM | 360,000 compounds, 0.33% hits | AID 602429, 2012; in the data active = inhibition above about 37%
Target sequence (P63165 whole entry, looked up): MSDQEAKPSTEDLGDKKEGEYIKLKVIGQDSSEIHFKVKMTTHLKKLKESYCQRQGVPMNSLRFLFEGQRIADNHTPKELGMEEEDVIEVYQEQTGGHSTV
Scp-1 inhibitor – Scp-1 phosphatase inhibitors, primary screen, biochemical, colorimetric, uHTS; Carboxy-terminal domain RNA polymerase II polypeptide A small phosphatase 1 (Homo …; Recombinant Scp1, phosphopeptide, malachite green phosphate absorbance; inhibition, % at 20 µM; 340,000 compounds, 0.88% hits; AID 493091, 2011;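 active = inhibition above about 50% at 20 µM, limit read from the data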;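 also: plate controls were DMSO wells with enzyme for no effect and wells lacking enzyme for full effect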
Target sequence (Q9GZU7 76-261 limits assumed): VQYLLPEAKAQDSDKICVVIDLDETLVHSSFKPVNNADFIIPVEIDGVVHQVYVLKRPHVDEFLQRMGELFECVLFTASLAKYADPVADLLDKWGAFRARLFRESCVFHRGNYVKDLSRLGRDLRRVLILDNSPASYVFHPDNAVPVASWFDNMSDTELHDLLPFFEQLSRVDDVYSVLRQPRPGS
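Test system: SCP-1 phosphatase catalytic domain, residues 76-261; measured by: colorimetric phosphate reagent with accelerator and stabiliser, absorbance at 630 nm; timing: enzyme reaction 45 min at room temperature, colour 5 min, stabilisation 30 min; also added: Phosphorylated 17-residue peptide substrate; compound dosing: one concentration, 20 µM, with 1.0% DMSO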
DNMT1 block – human DNMT1 methyltransferase inhibitors, primary screen, biochemical, molecular beacon, fluorescence, HinP1I cleavage, uHTS | DNA (cytosine-5)-methyltransferase 1 (Homo sapiens), P26358 | inhibition (reported as % activation of signal), % at 10 µM | 360,000 compounds, 0.83% hits; in the data active = inhibition above about 50%
STEP block – STEP phosphatase inhibitors, primary screen, biochemical, fluorescence intensity, uHTS; Tyrosine-protein phosphatase non-receptor type 5 (Homo sapiens), P54829; recombinant STEP, OMFP fluorogenic substrate; inhibition, % at 20 µM; 360,000 compounds, 0.25% hits; AID 588621, 2011;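 active = inhibition at 20 µM, scaled per plate between control wells, above about 37%, limit read from the data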;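 also: 0% = DMSO with enzyme and substrate and 100% = substrate only without enzyme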
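Also added – OMFP at 25 µM · Test system – STEP tyrosine phosphatase · Technique – FITC-channel fluorescence of OMFP product · Schedule – 20 min at room temperature, dark · Evaluation – control-normalized % inhibition with plate pattern correction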
LMPTP inh – LMPTP phosphatase inhibitors, primary screen, biochemical, fluorescence intensity, uHTS; recombinant LMPTP-A, OMFP fluorogenic substrate; inhibition, % at 20 µM; 360,000 compounds, 0.22% hits;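 active = compounds that cut the enzyme signal by at least half of the control window in the single-dose screen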;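 also: plate controls were DMSO wells with enzyme plus substrate for no effect and substrate without enzyme for full effect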
Target sequence (P24666 whole entry, looked up): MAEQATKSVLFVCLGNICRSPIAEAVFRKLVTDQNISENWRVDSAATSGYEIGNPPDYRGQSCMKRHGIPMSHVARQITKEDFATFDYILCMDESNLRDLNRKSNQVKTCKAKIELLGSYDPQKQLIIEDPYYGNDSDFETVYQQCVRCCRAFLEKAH
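Test system: LMPTP-A, protein tyrosine phosphatase of low molecular weight; Input: 0.625 nM enzyme; Incubation: 50 min dark incubation at room temperature; Signal: endpoint fluorescence intensity from OMFP dephosphorylation; Read-out basis: % inhibition versus control wells.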
Beacon interf DR – spectral interference with molecular beacon fluorescence, dose response, artefact control for DNMT1 inhibitor project, biochemical, fluorescent molecular beacon; 200 tested, under 10 active; shares compounds with DNMT1 block; IC50, µM; spectral interference counter-screen; call rule not given here
DNMT1 confirm – DNMT1 methyltransferase inhibitor retest, confirmation, biochemical, molecular beacon, fluorescence, single concentration. 2,300 compounds, 8% hits. shares compounds with DNMT1 block. AID 602385, 2012. inhibition, % at 10 µM. DNMT1 molecular beacon HinP1I cleavage;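 active = average inhibition of at least 30% in the single-concentration confirmation test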
DNMT1 interf – counter-screen for DNMT1 inhibitors: spectral interference; shares compounds with DNMT1 block; DNMT1 molecular beacon spectral interference counterscreen, fluorescence 485/520; activation (fluorescence interference), % at 10 µM; 2,300 compounds, 1% hits;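 active = activation of at least 30% at 10 µM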;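 also: DNMT1 catalytic domain with a HinP1I cleavage step and a FAM/dabcyl DNA beacon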
Active calls of the source: *; . = not tested or not shown; ! = not active in a repeat. Shown are actives, neighbours in structure and some others; about 1.7% of the full set was active somewhere.

SMILES | SUMO1 PPI mod | Scp-1 inhibitor | DNMT1 block | STEP block | LMPTP inh | DNMT1 confirm | DNMT1 interf | others
O=C(CSc1nc2c(cnn2-c2ccccc2)c(=O)[nH]1)c1ccc(Cl)cc1 | 5 | -4 | 86* | 1 | -1 | 31* | 4 | Beacon interf DR=>99
CN(C)S(=O)(=O)c1cc(NC(=O)c2cc(=O)c3ccccc3o2)ccc1Cl | -15 | -8 | -3 | 0 | 1 | . | .
Cc1cccc(NC(=O)c2nc[nH]c2C(=O)NCCCNC(=O)c2[nH]cnc2C(=O)Nc2cccc(C)c2)c1 | 6 | 0 | 73* | 5 | 2 | 2 | 0
O=C(Nc1cc2nn(-c3ccccc3)nc2cc1Cl)c1ccco1 | -7 | -10 | 75* | 2 | 13 | 0 | -5
NNC(=O)c1[nH]c(-c2ccccc2)cc1-c1ccccc1 | -2 | 2 | 68* | 1 | 2 | 4 | 5
COc1ccc(C(=O)CSc2nnc(CNC(=O)c3ccc(S(=O)(=O)N(C)C)cc3)o2)cc1 | -1 | -5 | -2 | 3 | -1 | . | .
Cc1cn(C2CCCCO2)c(=O)nc1NO (centres undefined) | -1 | 4 | -2 | -4 | 0 | . | .
Oc1ccccc1C=Nc1cccc2ccccc12 | 0 | -9 | -8 | -1 | -1 | . | .
N=c1c(S(=O)(=O)c2ccc(Br)cc2)cc2c(=O)n3ccccc3nc2n1Cc1ccco1 | 12 | 23 | 86* | 16 | 40 | 5 | 0
O=C(/C=C/c1ccc2c(c1)OCO2)NCCS(=O)(=O)N1CCN(c2ccccc2)CC1 | 1 | . | 71* | 4 | 1 | 6 | 4
CCc1nc2ccc(C(=O)NCC3CCCCC3)cn2c1N(CCC(C)C)CCN(C)C | 8 | . | -2 | -4 | -1 | . | .
O=C(Nc1c2c(nn1-c1ccccc1)CS(=O)(=O)C2)c1ccccc1Br | 3 | -5 | -1 | -1 | 0 | . | .
COc1cc2c(=O)[nH]c3cc([N+](=O)[O-])ccc3c2cc1[N+](=O)[O-] | 99* | . | 76* | 3 | 38 | -3 | -5
OC(c1ccccc1)C(Nc1ccccn1)c1ccccc1 (centres undefined) | 0 | 1 | 55* | -1 | -1 | 2 | 8
O=C(Nc1cccc([N+](=O)[O-])c1)c1ccncc1 | -9 | 0 | 2 | 1 | -1 | . | .
CC1=C(C(=O)Nc2ccccc2)C(c2ccc(C)o2)n2c(s/c(=C/c3ccccc3)c2=O)=N1 (centres undefined) | -7 | 1 | 84* | 1 | 1 | 3 | 0
CC1=CC=CC2=NC(=O)CC(C)(C(=O)N(CC(=O)NC3CCCC3)c3ccc(F)cc3)N12 (centres undefined) | -1 | -10 | 2 | 1 | -1 | . | .
COc1ccc(CNC(=O)CN(C(=O)c2snc(C(N)=O)c2N)c2ccc(OC)c(OC)c2)cc1 | -11 | 2 | 1 | -1 | 0 | . | .
Cc1ccc(-c2ccc(/C=N\NC(=O)c3cc4c(ccc5ccccc54)o3)o2)cc1[N+](=O)[O-] | -4 | -7 | 72* | 4 | 4 | 2 | -2
C=C(C)[C@@H]1CC[C@]2(C(=O)O)CC[C@]3(C)[C@H](CC[C@@H]4[C@@]5(C)CC[C@H](O)C(C)(C)[C@@H]5CC[C@]43C)[C@@H]12 | 22 | -9 | 53* | 0 | -3 | 2 | -14
